Assay results from ChEMBL document CHEMBL4020803, “Structure-based identification of inhibitors targeting obstruction of the HIVgp41 N-heptad repeat trimer” (Bioorg Med Chem Lett, 2017).
Active and inactive are the calls of the source. No cut-off for these calls is given here.

What was measured:
[1] = tested on: Human immunodeficiency virus 1; assay: Antiviral activity against VSV-G pseudotyped HIV1 assessed as inhibition of virus entry by cell-based assay; format: functional
Method in brief: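 VSV-G-pseudotyped HIV-1 (pNL4-3.HSA.R-E- plus pCMV-VSV-G, made by PEI transfection), tested at 25 μM. TZM-bl cells (10^4/well) and MOI 0.1 virus were each pretreated 1 h at 37 °C. Compound medium was replaced with the treated virus, then spinoculation at 1,000 × g for 1 h at room temperature and 1 h at 37 °C. Cells were washed, grown 48 h drug-free, and read by luciferase. Bafilomycin A1 control.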

[2] = Cytotoxicity against human HL2/3 cells assessed as decrease in cell viability at 25 uM after 6 hrs; format: cell-based; details: hl2/3, 6 h
Method in brief: (§1)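 Viability measured in the same wells as the fusion read-out, using the combined luciferase/cell-viability kit. TZM-bl and HL2/3 cells were pretreated with 25 μM compound, DMSO or 1 μM C34, then co-cultured 6 h at 37 °C, 5% CO2. Duplicate wells per compound.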

[3] = tested on: Human immunodeficiency virus 1; assay: Inhibition of HIV1 gp41-induced cell-cell fusion between viral protein expressing human HL2/3 cells and TZM-bl target cells at 25 uM preincubated with cells followed by co-incubation for 6 hrs by luciferase reporter gene assay relative to control
Method in brief: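 TZM-bl receptor cells seeded a day ahead, then TZM-bl and HL2/3 effector cells pretreated with 25 μM compound (DMSO stock diluted in complete medium), DMSO alone (maximum signal) or 1 μM C34 (maximum inhibition); cells co-incubated 6 h at 37 °C, 5% CO2. Fusion read by luciferase in a combined luciferase/viability kit; signal normalized to controls. Duplicate wells per compound.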

[4] = tested on: Human immunodeficiency virus 1; assay: Antiviral activity against HIV1 assessed as inhibition of viral entry into human TZM-bl cells at 25 uM preincubated with cells for 1 hr followed by inoculation with 1 hr compound pretreated virus measured 48 hrs post compound wash out by luciferase reporter gene assay relative to control; format: functional; details: for inhibition at 25 µM: Human immunodeficiency virus 1, TZM-bl
Method in brief: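 HIV-1 made by PEI co-transfection of pNL4-3.HSA.R-E- and pHXB2-env; titer set by X-Gal staining on TZM-bl. TZM-bl seeded 10^4/well a day ahead, pretreated 1 h at 37 °C with 25 μM compound, DMSO or 1 μM C34. Virus (MOI 0.1) preincubated 1 h with the same treatment, added, spinoculated 1,000 × g 1 h RT, 1 h 37 °C, washed, luciferase read at 48 h, normalized.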

TZM = assay: Cytotoxicity against human TZM-bl cells assessed as decrease in cell viability at 25 uM after 6 hrs; format: cell-based; method in brief: as §1

Compound	inhibition [1]	Activity [2]	inhibition [3]	inhibition at 25 µM [4]	Activity (TZM)	inhibition [4]
Cc1ccc(CNC(=O)c2oc3ccc(S(=O)(=O)N4CCC5(CC4)OCCO5)cc3c2C)cc1	inactive	Non-Toxic	> 50%	> 50%	Non-Toxic	–
CCn1c(SCC(=O)N/N=C/c2cccc(Oc3ccccc3)c2)nnc1-c1ccc(OC)cc1	–	–	–	–	–	inactive
Cn1c(SCC(=O)N/N=C/c2cc(Br)cc(Br)c2O)nc2ccccc21	inactive	Non-Toxic	> 50%	> 50%	Non-Toxic	–
COc1ccc(-c2cc(C(=O)NCc3ccc(Cl)cc3)n[nH]2)cc1S(=O)(=O)N1CCOCC1	–	–	–	–	–	inactive
